In article PMC3961502 (The Journal of investigative dermatology, 2013):

What was measured:
Assay type in all cases: cell-based, human
AHDF [1] = experiment: TUNEL apoptosis assay under nutrient deprivation; conditions: AHDF in HBSS, 3 days of starvation; 1 nM PDGF, 10 µM P12; >800 cells counted, n=6, mean
AHDF [2] = experiment: cell morphology by phase contrast microscopy under nutrient deprivation; conditions: AHDF in HBSS 3 days; 1 nM PDGF, 10 µM P12
[3] = tested on: MCF-7 cells expressing GFP-PDGFR-β; experiment: PDGFR-GFP / TR-dextran co-localization; conditions: MCF-7 pre-incubated with 80 µM dynasore 1 h, then 1 nM PDGF-BB
Summary of the method: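 MCF-7 cells expressing GFP-PDGFR-β were pre-incubated 1 h with 80 µM dynasore in serum-free DMEM. They then received TR-dextran plus 1 nM PDGF-BB ± 10 µM peptide in HBSS for 15 min and were imaged by confocal microscopy. Both channel thresholds were set at 70, and >100 cells were scored per condition. Co-localization index = yellow pixels / (yellow + green pixels).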

PDGFR-β = experiment: PDGFR signaling by Western blot; conditions: AHDF preincubated 1 h with 80 µM dynasore, 1 nM PDGF-BB in HBSS (Figure S9)
Summary of the method: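 AHDF primary dermal fibroblasts (passage 8–12, grown in DMEM/10% FBS) were stimulated with 1 nM PDGF-BB ± 10 µM peptide in HBSS. Cells were lysed in Tris pH 7.5 buffer with phosphatase and protease inhibitors, sonicated and boiled. Equal protein was run on 10% SDS-PAGE and blotted to nitrocellulose, blocked in 2% BSA/TBST, and probed overnight at 4°C. Detection used HRP-secondary chemiluminescence, with signal intensity quantified.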

Q: What does the source list for “PDGF-BB: platelet-derived growth factor BB, purchased from Invitrogen”?
A: apoptosis, %TUNEL+ (TUNEL positive/DAPI positive) (AHDF [1]): 30%; cell morphology (AHDF [2]): rounded or shriveled

Q: Which “PDGF-BB-stimulated internalization of PDGFR-GFP under dynamin inhibition” value [3] does the source give for `O=C(N/N=C/c1ccc(O)c(O)c1)c1cc2ccccc2cc1O` [dynasore] here?
A: Its value is “minimal internalization”.

Q: And the “PDGF-BB stimulated p-Akt signal in the presence of dynasore” value (PDGFR-β)?
A: The value was “inhibition”.
